# Measurements from different studies.
assay,test system,conditions,quantity,value,Compound
,aqueous buffer,pH 6.5,thermodynamic solubility,951 µg/mL,CC[C@H](C)[C@H](NC(=O)[C@H](Cc1ccccc1)NC(=O)[C@H](Cc1ccc(O)cc1)NC(=O)[C@@H]1CCCN1C(=O)[C@H](N)CCCCN)C(=O)N1CCC[C@H]1C(=O)N[C@@H](CC(C)C)C(=O)NCC(=O)N[C@H](CCCCN)C(=O)NCC(=O)N[C@@H](CCC(=O)O)C(=O)N[C@H](C(=O)N[C@@H](CC(N)=O)C(=O)N[C@@H](CC(C)C)[C@@H](O)CC(=O)N[C@H](C(=O)N[C@@H](C)C(=O)N[C@@H](CCC(=O)O)C(=O)N1CCC[C@@H]1C(=O)N[C@@H](CCCCNC(=O)CCC(=O)O[C@H]1CC[C@@]2(C)C(=CC[C@H]3[C@@H]4CC[C@H]([C@H](C)CCCC(C)C)[C@@]4(C)CC[C@@H]32)C1)C(N)=O)C(C)C)C(C)C
absorbance,water,,thermodynamic solubility,> 1000 µM,CC(=O)N[C@@H](CCCNC(=N)N)C(=O)N[C@H]1CSSC[C@@H](C(=O)N[C@H](C(N)=O)[C@@H](C)O)NC(=O)[C@H](CCCNC(=N)N)NC(=O)[C@H](Cc2c[nH]cn2)NC(=O)[C@H](C)NC(=O)CNC(=O)[C@H](Cc2c[nH]c3ccccc23)NC(=O)[C@H](CC(=O)O)NC(=O)[C@H](CCC(N)=O)NC(=O)[C@H](Cc2cn(C)c3ccccc23)NC(=O)[C@H](C(C)C)NC1=O
,aqueous buffer,"72 h, pH 6.8, 37 °C",thermodynamic solubility,158000 µg/mL,CC(=O)Oc1ccccc1C(=O)O
,aqueous buffer,pH 6.5,thermodynamic solubility,< 1 µg/mL,CC[C@H](C)[C@H](NC(=O)[C@H](Cc1ccccc1)NC(=O)[C@H](Cc1ccc(O)cc1)NC(=O)[C@@H](CCCCN)NC(=O)[C@@H](N)Cc1ccc(O)cc1)C(=O)N1CCC[C@H]1C(=O)N[C@@H](CC(C)C)C(=O)NCC(=O)N[C@H](CCCCN)C(=O)NCC(=O)N[C@@H](CCC(=O)O)C(=O)N[C@H](C(=O)N[C@@H](CC(N)=O)C(=O)N[C@@H](CC(C)C)[C@@H](O)CC(=O)N[C@H](C(=O)N[C@@H](C)C(=O)N[C@@H](CCC(=O)O)C(=O)N1CCC[C@@H]1C(=O)N[C@@H](CCCCNC(=O)CCC(=O)O[C@H]1CC[C@@]2(C)C(=CC[C@H]3[C@@H]4CC[C@H]([C@H](C)CCCC(C)C)[C@@]4(C)CC[C@@H]32)C1)C(N)=O)C(C)C)C(C)C
,aqueous buffer,pH 7.4,solubility,< 0.01 µg/mL,Brc1cccc(Nc2nc(NCc3ccccc3)c3ccccc3n2)c1
,aqueous buffer,pH 6.5,thermodynamic solubility,> 2440 µg/mL,CC[C@H](C)[C@H](NC(=O)[C@@H](CCCCN)NC(=O)[C@H](Cc1ccc(O)cc1)NC(=O)[C@@H]1CCCN1C(=O)[C@@H](N)Cc1ccc(O)cc1)C(=O)N1CCC[C@H]1C(=O)N[C@@H](CC(C)C)C(=O)NCC(=O)N[C@H](CCCCN)C(=O)NCC(=O)N[C@@H](CCC(=O)O)C(=O)N[C@H](C(=O)N[C@@H](CC(N)=O)C(=O)N[C@@H](CC(C)C)[C@@H](O)CC(=O)N[C@H](C(=O)N[C@@H](C)C(=O)N[C@@H](CCC(=O)O)C(=O)N1CCC[C@@H]1C(=O)N[C@@H](CCCCNC(=O)CCC(=O)O[C@H]1CC[C@@]2(C)C(=CC[C@H]3[C@@H]4CC[C@H]([C@H](C)CCCC(C)C)[C@@]4(C)CC[C@@H]32)C1)C(N)=O)C(C)C)C(C)C
,PBS,"16 h, pH 7.4",thermodynamic solubility,2400 µM,CCCn1nc(C(=O)N2CCCCC2)c2c1CCC(N(C)Cc1ccc(F)cc1)C2 (stereo not drawn)
shake flask,PBS,"24 h, pH 7.4, 22 °C",kinetic solubility,21 µg/mL,CC(=O)Nc1cc(Nc2cc(NC3CC3)n3ncc(C#N)c3n2)ccc1N(C)[C@H]1CCOC1
,aqueous buffer,pH 6.5,thermodynamic solubility,> 3000 µg/mL,CC[C@H](C)[C@H](NC(=O)[C@H](Cc1ccccc1)NC(=O)[C@@H](CCCCN)NC(=O)[C@@H]1CCCN1C(=O)[C@@H](N)Cc1ccc(O)cc1)C(=O)N1CCC[C@H]1C(=O)N[C@@H](CC(C)C)C(=O)NCC(=O)N[C@H](CCCCN)C(=O)NCC(=O)N[C@@H](CCC(=O)O)C(=O)N[C@H](C(=O)N[C@@H](CC(N)=O)C(=O)N[C@@H](CC(C)C)[C@@H](O)CC(=O)N[C@H](C(=O)N[C@@H](C)C(=O)N[C@@H](CCC(=O)O)C(=O)N1CCC[C@@H]1C(=O)N[C@@H](CCCCNC(=O)CCC(=O)O[C@H]1CC[C@@]2(C)C(=CC[C@H]3[C@@H]4CC[C@H]([C@H](C)CCCC(C)C)[C@@]4(C)CC[C@@H]32)C1)C(N)=O)C(C)C)C(C)C
,aqueous buffer,pH 6.2,solubility,< 0.01 µg/mL,COc1cccc2c(NCc3ccccc3)nc(-n3c(=O)oc4ccccc43)nc12
shake flask,aqueous buffer,"24 h, pH 5, 25 °C",thermodynamic solubility,9.33 µg/mL,COc1ccc(C2CC(=O)c3c(O)cc(O)cc3O2)cc1O (stereo not drawn)
,aqueous buffer,pH 6.2,solubility,0.24 µg/mL,Brc1ccccc1CNc1nc(NCc2ccccc2)c2ccccc2n1
,PBS,pH 7.4,solubility,1940 µg/mL,O=C(O)Cc1ccccc1Nc1c(Cl)cccc1Cl
,aqueous buffer,pH 5,solubility,0.42 µg/mL,Brc1cccc2c(NCc3ccccc3)nc(NCc3ccccc3)nc12
absorbance,water,,thermodynamic solubility,> 1000 µM,CC(=O)N[C@@H](CCCNC(=N)N)C(=O)N[C@H]1CSSC[C@@H](C(=O)N[C@H](C(N)=O)[C@@H](C)O)NC(=O)[C@H](CCCNC(=N)N)NC(=O)[C@H](Cc2c[nH]cn2)NC(=O)[C@H](C)NC(=O)CNC(=O)[C@H](Cc2c[nH]c3ccccc23)NC(=O)[C@H](CC(=O)O)NC(=O)[C@H](CCC(N)=O)NC(=O)[C@H](Cc2c[nH]c3ccccc23)NC(=O)[C@H](C(C)C)NC1=O
